≈ marks a conversion by molar mass, not a printed value. Calls of active or inactive are those of the source. The calls are words filed in the database; no cut-off is given here.

As usually defined, the IC50 is the concentration needed to halve the response being measured.

One assay deals with HepG2. Nature of the assay: Cytotoxicity against human HepG2 cells after 96 hrs by MTT assay. It counts as functional, cell-based. Particulars: HepG2, 96 h. The essentials:
(§1)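 Cells from ATCC, batch cultured 10 d, seeded at 10 × 10³ cells/well in RPMI-1640 with fetal bovine serum, attached 24 h at 37 °C, 5% CO₂. Serum-free medium, then test samples at final 1000, 500, 200, 100, 50, 20, 10 (DMSO ≤1% v/v); 96 h incubation. Formazan read-out against untreated controls; 5-fluorouracil positive control; IC50 from dose–response curve.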
In general terms: Tetrazolium dyes change colour on reduction, which living cells bring about.

A further assay relates to WI-38. The assay is described as follows: Cytotoxicity against human WI38 cells after 96 hrs by MTT assay. It counts as cell-based. The following applies: WI-38, 96 h. A digest of the protocol: as §1
Another assay concerns Vero. The assay is described as follows: Cytotoxicity against african green monkey Vero cells after 96 hrs by MTT assay. Type of assay: cell-based. Particulars: Chlorocebus sabaeus. A digest of the protocol:
as §1

For the next assay, the system named is MCF7. The assay is described as follows: Cytotoxicity against human MCF7 cells after 96 hrs by MTT assay. Particulars: MCF7, 96 h. It counts as functional, cell-based. The essentials: as §1
A further assay relates to Nucleic Acid. Nature of the assay: Protection against bleomycin-iron complex-induced DNA damage using EDTA after 1 hr by thiobarbituric acid method. Type of assay: nucleic-acid assay. A digest of the protocol:
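Bleomycin DNA-damage assay, 1.0 ml final: DNA 0.2 mg/ml, bleomycin 0.05 mg/ml, FeCl₃ 0.025 mM, MgCl₂ 5 mM, KH₂PO₄–KOH pH 7.0 30 mM, sample 0.1 mg/ml in MeOH (ascorbic acid 0.24 mM reference). 37 °C for 1 h; stopped with EDTA; TBA plus HCl, 80 °C 15 min; absorbance read. Three experiments, mean ± S.E.M.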

For `CC(=O)c1sc(Nc2ccccc2)c(-c2nnc(NC(=O)c3ccccc3)o2)c1N`, the half-inhibitory concentration (IC50) was 70.2 µg/mL (≈ 167 µM) in the assay with HepG2, 84.6 µg/mL (≈ 202 µM) in the assay with WI-38, 76.4 µg/mL (≈ 182 µM) in the assay on Vero and 75.5 µg/mL (≈ 180 µM) in the assay on MCF7.
For `CS/C(Nc1ccccc1)=C(\C#N)c1nnc(NC(=O)c2ccccc2)o1`, in that order: 125 µg/mL (≈ 332 µM), 98.7 µg/mL (≈ 262 µM), 132 µg/mL (≈ 351 µM) and 107 µg/mL (≈ 284 µM).
As for `Nc1nn(-c2ccccc2)c(Nc2ccccc2)c1-c1nnc(NC(=O)c2ccccc2)o1`, the IC50 in the assay with HepG2 turned out to be 98.7 µg/mL (≈ 226 µM); with WI-38, 90.5 µg/mL (≈ 207 µM); in the assay on Vero, 98.8 µg/mL (≈ 226 µM); in the assay on MCF7, 99.1 µg/mL (≈ 227 µM).
Take `N#C/C(c1nnc(NC(=O)c2ccccc2)o1)=c1\sc(=O)/c(=C/c2cn(-c3ccccc3)nc2-c2ccccc2)n1-c1ccccc1`: the IC50 was determined as 250 µg/mL (≈ 395 µM) in the assay with HepG2, 340 µg/mL (≈ 537 µM) in the assay with WI-38, 257 µg/mL (≈ 405 µM) with Vero and 411 µg/mL (≈ 648 µM) in the assay on MCF7.
With `Nc1c(C(=O)c2ccccc2)sc(Nc2ccccc2)c1-c1nnc(NC(=O)c2ccccc2)o1`, the IC50 with HepG2 was 90.7 µg/mL (≈ 188 µM); with WI-38, 89.6 µg/mL (≈ 186 µM); in the assay with Vero, 101 µg/mL (≈ 209 µM); in the assay with MCF7, 100 µg/mL (≈ 209 µM).
`N#C/C(=C1\SC(=O)CN1c1ccccc1)c1nnc(NC(=O)c2ccccc2)o1`: the IC50 in the assay with HepG2 came to 51.2 µg/mL (≈ 127 µM); with WI-38 it was 52.4 µg/mL (≈ 130 µM); with Vero, 50.3 µg/mL (≈ 125 µM); in the assay with MCF7, 69.2 µg/mL (≈ 172 µM).
Regarding `NC1=Nn2c(nnc2NC(=O)c2ccccc2)C1`, the IC50 in the assay on HepG2 stood at 65.6 µg/mL (≈ 271 µM); in the assay on WI-38, 65 µg/mL (≈ 268 µM); in the assay on Vero, 69.8 µg/mL (≈ 288 µM); in the assay on MCF7, 66.8 µg/mL (≈ 276 µM).
For `O=C(Nc1nnc(-c2cc3ccccc3oc2=O)o1)c1ccccc1`, in that order: 35.6 µg/mL (≈ 107 µM), 35.8 µg/mL (≈ 107 µM), 34.5 µg/mL (≈ 104 µM) and 32.6 µg/mL (≈ 97.8 µM).
For `Nc1n[nH]c(Nc2ccccc2)c1-c1nnc(NC(=O)c2ccccc2)o1`, in that order: 33.7 µg/mL (≈ 93.3 µM), 38.4 µg/mL (≈ 106 µM), 36.3 µg/mL (≈ 100 µM) and 38.3 µg/mL (≈ 106 µM).
Turning to `N#C/C(=C(\S)Nc1ccccc1)c1nnc(NC(=O)c2ccccc2)o1`, the IC50 in the assay with HepG2 was determined as 100 µg/mL (≈ 276 µM); in the assay on WI-38 it was 84.6 µg/mL (≈ 233 µM); with Vero it was 82.4 µg/mL (≈ 227 µM); in the assay with MCF7 it was 77.5 µg/mL (≈ 213 µM).
Turning to `O=c1[nH]cc(F)c(=O)[nH]1` [FLUOROURACIL], half-maximal inhibition in the assay with WI-38 (IC50) was put at 3.2 µg/mL (≈ 24.6 µM).
Consider `N#CCc1nnc(NC(=O)c2ccccc2)o1`, for which the IC50 in the assay with HepG2 was determined as 21.2 µg/mL (≈ 92.9 µM); in the assay on WI-38, 24.4 µg/mL (≈ 107 µM); in the assay with Vero it was 30.3 µg/mL (≈ 133 µM); in the assay on MCF7, 39.2 µg/mL (≈ 172 µM). In addition, the outcome with Nucleic Acid was Active.
With `O=C(Nc1nnc(-c2nc3ccc4ccccc4c3oc2=O)o1)c1ccccc1`, the IC50 came out at 111 µg/mL (≈ 290 µM) in the assay on HepG2, 90.9 µg/mL (≈ 237 µM) in the assay on WI-38, 95.4 µg/mL (≈ 248 µM) in the assay with Vero and 96.9 µg/mL (≈ 252 µM) in the assay on MCF7.
Taken in the same sequence, the figures for `COc1ccc(/C=C(/C#N)c2nnc(NC(=O)c3ccccc3)o2)cc1` were 69.5 µg/mL (≈ 201 µM), 71.2 µg/mL (≈ 206 µM), 95.6 µg/mL (≈ 276 µM) and 49.9 µg/mL (≈ 144 µM).
For `CC1=CS/C(=C(\C#N)c2nnc(NC(=O)c3ccccc3)o2)N1c1ccccc1`, the IC50 in the assay with HepG2 is 12.4 µg/mL (≈ 30.9 µM); with WI-38, 17.3 µg/mL (≈ 43.1 µM); in the assay with Vero, 15.8 µg/mL (≈ 39.4 µM); with MCF7 it was 25.8 µg/mL (≈ 64.3 µM). The outcome in the assay with Nucleic Acid was Active.
Take `Cc1c(/C=c2/c(=O)s/c(=C(\C#N)c3nnc(NC(=O)c4ccccc4)o3)n2-c2ccccc2)c(=O)n(-c2ccccc2)n1C`: the IC50 stood at 146 µg/mL (≈ 242 µM) with HepG2, 175 µg/mL (≈ 291 µM) with WI-38, 170 µg/mL (≈ 282 µM) in the assay on Vero and 167 µg/mL (≈ 277 µM) in the assay on MCF7.
Taken in the same sequence, the figures for `O=C(Nc1nnc(-c2nc3c(ccc4ccccc43)oc2=O)o1)c1ccccc1` were 190 µg/mL (≈ 494 µM), 181 µg/mL (≈ 470 µM), 189 µg/mL (≈ 492 µM) and 222 µg/mL (≈ 577 µM).
For `N#C/C(=C/c1cn(-c2ccccc2)nc1-c1ccccc1)c1nnc(NC(=O)c2ccccc2)o1`, in that order: 38.1 µg/mL (≈ 83.1 µM), 24.1 µg/mL (≈ 52.6 µM), 39.6 µg/mL (≈ 86.4 µM) and 37.4 µg/mL (≈ 81.6 µM).

(Values after ChEMBL document CHEMBL1932913, “Synthesis and antitumor evaluation of some new 1,3,4-oxadiazole-based heterocycles” (Eur J Med Chem, 2012).)
